Target: T1, purified mLYPLAL1 (Mus musculus, UniProt Q3UFF7)
T1 sequence (Q3UFF7 1-239): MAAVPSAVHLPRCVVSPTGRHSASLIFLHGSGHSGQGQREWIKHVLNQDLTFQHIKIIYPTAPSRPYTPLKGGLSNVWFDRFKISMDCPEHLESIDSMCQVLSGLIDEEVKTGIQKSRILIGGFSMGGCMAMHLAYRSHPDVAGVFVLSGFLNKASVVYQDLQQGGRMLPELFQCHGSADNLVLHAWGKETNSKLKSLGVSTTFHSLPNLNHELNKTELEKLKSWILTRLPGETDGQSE
Assay: NanoDSF thermal stability assay
Assay type: binding
Details: recombinant mLYPLAL1
Summary of the method: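 Purified mouse LYPLAL1 (2.3 μM final) in PBS pH 7.4 with varying test compound concentrations (2% DMSO final) in capillaries. Intrinsic-fluorescence nanoDSF over a 20–95°C ramp at 1°C/min. Kd estimated by isothermal analysis of the unfolding data.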

For `COc1ccc(S(=O)(=O)n2nc(NCc3ccc(Cl)cc3)nc2N)cc1` [Compound 80, 3-(4-chlorobenzyl)amino-1-((4-methoxyphenyl)sulfonyl)-5-amino-1H-1,2,4-triazole], which “effect on thermal stability of mLYPLAL1” value is on record?
Its value is “not seen”.

Source: article PMC7442688 (Nature chemical biology, 2020)
